Laboratory results published in ChEMBL document CHEMBL4513216, “Probing the Open Global Health Chemical Diversity Library for Multistage-Active Starting Points for Next-Generation Antimalarials” (ACS Infect Dis, 2020).

test: Toxicity liver stage against HepG2, at 10uM; assay type: cell-based; parameters: test concentration 10 uM, cell line HepG2-A16-CD81EGFP; conditions: human, HepG2-A16-CD81EGFP cells; read-out: INHIBITION
In short: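 Uninfected HepG2-A16-CD81EGFP cells, 3 × 10^3 per well, 1536-well, plated on prespotted compound at 10 μM final, parasite-free screening media added to match infected plates; puromycin 10 μM positive, DMSO 0.5% negative; run in parallel with 48 h PbLuc assay at 37 °C, 5% CO2; viability by CellTiter-Glo luminescence, normalized to controls.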

First: Cc1nccn1[C@@H]1CC[C@@H](NC(=O)CCCn2cccn2)[C@H]1O
Second: CS(=O)(=O)Cc1cccc(C(=O)N2CCCC(n3cccn3)C2)c1 (stereo not given)
The cytotoxicity at 10 µM of the first is lower: -6.28% for the first, 5.05% for the second.

First: O=C(c1n[nH]c2ccccc12)N1CCCC1c1noc(C2CC2)n1 (stereo not given)
Second: Cc1n[nH]c(C)c1C1CCCN1C(=O)NCC(=O)Nc1ccccc1 (stereo not given)
The cytotoxicity at 10 µM of the first is lower: -10.8% for the first, 4.23% for the second.

Compared with `COc1ccccc1C(C)(C)NC(=O)NCCC(=O)NC1CCCC1`, `COc1ccccc1CNC(=O)CN(C)C(C)c1nccs1` (stereo not given) is lower in cytotoxicity at 10 µM: 8.42% for the first, 1.81% for the second.

Going from `COCCN1CC2(CCC1=O)CCN(Cc1cc(F)ccc1Cl)CC2` to `CC[C@@H]1N(Cc2ccc(C)o2)CCC[C@]12CCC(=O)N2CCOC`, the cytotoxicity at 10 µM rises from 5.29% to 10.5%.

Compared with `Cc1cnc(C)c(N2CCCC(CO)(Cc3cccc(Cl)c3)C2)n1` (stereo not given), `O=C(CO)N1CCC(c2cncc(-c3cccc(Cl)c3)n2)CC1` is lower in cytotoxicity at 10 µM: 7.78% for the first, -0.105% for the second.

Compared with `O=C(c1cc[nH]n1)N1CCC(c2nccn2Cc2ccncc2)CC1`, `Cn1ccc(C(=O)N2CCC(Cc3cnc4[nH]ccc4c3)CC2)n1` is higher in cytotoxicity at 10 µM: 0.216% for the first, 8.77% for the second.

Going from `CC(C)CCN1C2(CCN(Cc3nccs3)C2)c2ccccc2S1(=O)=O` (stereo not given) to `CC(C)Cn1cc(C(=O)NC2CCS(=O)(=O)C2)c2ccccc2c1=O` (stereo not given), the cytotoxicity at 10 µM rises from -65% to 0.724%.

Going from `CCN(CC)S(=O)(=O)N1CCC(c2c(C(N)=O)sc3ccccc23)C1` (stereo not given) to `CS(=O)(=O)c1cncnc1C1CCCN(C(=O)Nc2ccc(F)cc2)C1` (stereo not given), the cytotoxicity at 10 µM falls from 1.4% to -1.86%.

Going from `O=C(NCc1nnc2n1CCC2)N(Cc1ccco1)C1CC1` to `COc1cc(NC(=O)N2CCCC2c2nncn2C)ccc1Br` (stereo not given), the cytotoxicity at 10 µM rises from -6.11% to 5.67%.

Going from `Cc1nc(CN2CCN(C(=O)NC(C)c3cccnc3)CC2)cs1` (stereo not given) to `Cc1nc(CN2CCN(Cc3cc4n(n3)CCNC4)CC2)cs1`, the cytotoxicity at 10 µM rises from -10.4% to -3.25%.

Going from `CCC1CCCCN1C(=O)CCn1cnc2sccc2c1=O` (stereo not given) to `CN(C)Cc1cn(-c2ccccc2C(=O)NCCC2CCCN2C)cn1` (stereo not given), the cytotoxicity at 10 µM rises from -9.79% to 4.08%.

First: Cc1nccn1-c1cc(CNC(=O)c2ccnc(N(C)C)c2)ccn1
Second: COCC(c1cccc(C(F)(F)F)c1)N(C)C(=O)c1ccccn1 (stereo not given)
The cytotoxicity at 10 µM of the first is higher: 2.32% for the first, -12% for the second.

Going from `FC(F)(F)Cn1nnnc1SCCN1CCCCC1` to `CCC(COC)NC(=O)N1CCC(n2ccc(C(F)(F)F)n2)CC1` (stereo not given), the cytotoxicity at 10 µM rises from -61.4% to -12%.

Compared with `CCN1CCC(CC(=O)N2CCc3sc(C(=O)N(C)C)cc3C2)CC1`, `Cc1noc(C)c1CNC(=O)N1CCC(CO)CC1` is higher in cytotoxicity at 10 µM: -21.1% for the first, -8.08% for the second.

First: COCC1CN(Cc2ccc3c(c2)OCO3)Cc2ncn(C)c21 (stereo not given)
Second: Cc1cnn(CCNCc2csc(-c3ccc4c(c3)OCO4)n2)c1
The cytotoxicity at 10 µM of the first is higher: 4.18% for the first, -6.41% for the second.

First: c1ccc2oc(CCCN3CCc4cncnc4C3)nc2c1
Second: Cc1cc(Cc2ccccc2F)cc(C2CCCNC2)n1 (stereo not given)
The cytotoxicity at 10 µM of the first is lower: -14.6% for the first, 0.00505% for the second.

First: CCCC(=O)Nc1sc(C(=O)OCC)c(C)c1C#N
Second: COC(=O)c1sccc1S(=O)(=O)NCCc1ccoc1
The cytotoxicity at 10 µM of the first is higher: 8.29% for the first, 2.6% for the second.

Compared with `Cn1cc(C(=O)NCc2cncc3c2CCN(S(C)(=O)=O)C3)cn1`, `CNc1cncc(C2CCCN2C(=O)c2ccc3oc(=O)n(C)c3c2)n1` (stereo not given) is higher in cytotoxicity at 10 µM: -105% for the first, -1.57% for the second.

Compared with `COCCN(CC1CCCN(C2Cc3ccccc3C2)C1)C(=O)CSC` (stereo not given), `COCCCN1CCCC(c2nccn2CC2CCC2)C1` (stereo not given) is lower in cytotoxicity at 10 µM: -1.66% for the first, -3.94% for the second.

Compared with `Cc1nc2c(c(NCCc3nc4c(s3)CCCC4)n1)CCNCC2`, `Cc1nc(C2CCCN(C(=O)C3=NN(C(C)C)C(=O)CC3)C2)no1` (stereo not given) is higher in cytotoxicity at 10 µM: -7.33% for the first, -3.32% for the second.

Compared with `CCOc1cc(NC(=O)N2CCC3(CCOCC3)C2)ccc1C`, `Cc1cccc(C2CCCN(C(=O)CN3C(=O)CCNC3=O)C2)c1` (stereo not given) is lower in cytotoxicity at 10 µM: 2.89% for the first, -2.56% for the second.

Compared with `C[C@@H]1CN(Cc2cc(C3CCCCC3)no2)CC[C@@]1(O)C1CC1`, `COc1ccc2c(C)nc(N3CCN([C@H]4CCCC[C@@H]4O)CC3)nc2c1` is higher in cytotoxicity at 10 µM: 0.957% for the first, 7.24% for the second.

Compared with `COc1ccc(F)c(CN2CCCC(O)(CNCc3ccoc3)C2=O)c1` (stereo not given), `COc1cccc(CN2C[C@@H]3CC[C@@](O)(c4ccccn4)[C@@H]3C2)c1OC` is lower in cytotoxicity at 10 µM: 10.9% for the first, -9.94% for the second.

Compared with `COc1ccc(CN2C[C@H]3CCC[C@@H](CN(C)C)[C@H]3C2)cn1`, `O=C1O[C@@H]2CN(S(=O)(=O)N3CCCC3)C[C@@H]2N1CCc1cccc(Cl)c1` is lower in cytotoxicity at 10 µM: 4.65% for the first, -2.9% for the second.

First: Cc1cccc(CNC(CN2CCN(C)CC2)c2ccccc2)c1 (stereo not given)
Second: Cc1ccc(Cn2nc(C)c3c(C(=O)O)c(Cl)c(C4CC4)nc32)cc1
The cytotoxicity at 10 µM of the first is lower: -3.61% for the first, 6.75% for the second.

First: NC(=O)c1nnn(-c2ccc(Br)cc2)n1
Second: CCS(=O)(=O)Nc1ccc2[nH]c(C3CCC3)nc2c1
The cytotoxicity at 10 µM of the first is higher: 6.56% for the first, -13.2% for the second.

Going from `CCN(CC)CCNC(=O)c1nn(CC)cc1Cl` to `CC(C)N(CC(N)=O)Cc1csc(C(C)(C)C)n1`, the cytotoxicity at 10 µM falls from 2.58% to -5.13%.

With `CCn1nc(C)c(CN2CCNCC2)c1C` the cytotoxicity at 10 µM was 6.4%.
